Laboratory results from ChEMBL document CHEMBL1143109, “Discovery of novel orally active ureido NPY Y5 receptor antagonists” (Bioorg Med Chem Lett, 2008).

Columns and labels:
[1] = Drug level in plasma of Sprague-Dawley DIO rat at 10 mg/kg/day, po after 28 days; assay type: ADME, organism-based; design: route oral
Summary of the method: (§1)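 DIO rats weighing 700–800 g at start, n = 12/group, food and water ad libitum. Compound admixed into low fat diet for 28 days; delivered doses (1, 3 or 10 mg/kg/day) calculated from food consumption. Body composition by DEXA scanning, expressed as percent change from day 0 baseline; average plasma levels taken at the 10 mg/kg/day dose.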

[2] = molecular target: T1, 5-hydroxytryptamine receptor 3A (Homo sapiens) (UniProt P46098); assay: Inhibition of 5HT3 receptor at 10 uM
T1 sequence (whole entry): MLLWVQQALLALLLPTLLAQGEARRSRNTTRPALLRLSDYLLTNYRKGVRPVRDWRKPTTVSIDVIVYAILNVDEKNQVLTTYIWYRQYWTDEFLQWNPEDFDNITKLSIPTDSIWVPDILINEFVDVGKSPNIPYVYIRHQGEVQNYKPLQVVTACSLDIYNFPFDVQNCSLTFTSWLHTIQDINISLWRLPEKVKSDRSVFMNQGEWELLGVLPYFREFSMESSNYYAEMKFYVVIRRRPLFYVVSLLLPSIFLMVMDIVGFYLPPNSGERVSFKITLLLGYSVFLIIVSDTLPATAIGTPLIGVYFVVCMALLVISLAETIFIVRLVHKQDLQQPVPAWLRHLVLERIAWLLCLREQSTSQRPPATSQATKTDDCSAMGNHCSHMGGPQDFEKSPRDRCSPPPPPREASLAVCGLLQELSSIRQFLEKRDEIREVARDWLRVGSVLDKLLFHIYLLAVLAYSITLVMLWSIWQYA
Summary of the method: (§2)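 Counterscreen panel of 60 receptors, enzymes and ion channels; inhibition of binding measured at 10 µM.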

[3] = molecular target: Sodium-dependent serotonin transporter (Homo sapiens) (UniProt P31645); assay: Inhibition of serotonin transporter at 10 uM; summary of the method: as §2
Sequence of Sodium-dependent serotonin transporter (Homo sapiens) (P31645 whole entry, looked up): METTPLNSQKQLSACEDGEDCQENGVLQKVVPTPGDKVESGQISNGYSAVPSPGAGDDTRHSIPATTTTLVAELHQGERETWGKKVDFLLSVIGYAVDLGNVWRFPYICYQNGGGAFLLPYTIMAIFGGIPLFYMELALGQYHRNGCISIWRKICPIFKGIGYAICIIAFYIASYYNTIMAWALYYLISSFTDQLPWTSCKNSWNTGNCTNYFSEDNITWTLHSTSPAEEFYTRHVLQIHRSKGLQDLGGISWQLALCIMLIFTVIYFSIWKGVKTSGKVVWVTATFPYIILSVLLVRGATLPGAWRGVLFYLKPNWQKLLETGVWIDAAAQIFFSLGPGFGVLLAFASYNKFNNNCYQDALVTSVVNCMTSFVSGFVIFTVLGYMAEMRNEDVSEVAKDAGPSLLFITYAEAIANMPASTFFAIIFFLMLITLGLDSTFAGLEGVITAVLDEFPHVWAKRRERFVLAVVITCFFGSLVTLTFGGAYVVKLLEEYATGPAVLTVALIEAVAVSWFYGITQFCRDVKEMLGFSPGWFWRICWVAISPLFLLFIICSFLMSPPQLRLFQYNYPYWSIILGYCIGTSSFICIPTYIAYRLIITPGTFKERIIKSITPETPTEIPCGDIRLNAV

[4] = system: Rattus norvegicus; assay: Reduction in body weight gain in po dosed Sprague-Dawley DIO rat after 28 days relative to control; assay type: functional, organism-based; summary of the method: as §1
[5] = molecular target: Neuropeptide Y receptor type 5 (Homo sapiens, UniProt Q15761); assay: Displacement of [125]PYY from human chimeric NPY Y5 receptor expressed in CHOK1 cells; assay type: cell-based; details: cho-k1
Sequence of Neuropeptide Y receptor type 5 (Q15761 whole entry, looked up): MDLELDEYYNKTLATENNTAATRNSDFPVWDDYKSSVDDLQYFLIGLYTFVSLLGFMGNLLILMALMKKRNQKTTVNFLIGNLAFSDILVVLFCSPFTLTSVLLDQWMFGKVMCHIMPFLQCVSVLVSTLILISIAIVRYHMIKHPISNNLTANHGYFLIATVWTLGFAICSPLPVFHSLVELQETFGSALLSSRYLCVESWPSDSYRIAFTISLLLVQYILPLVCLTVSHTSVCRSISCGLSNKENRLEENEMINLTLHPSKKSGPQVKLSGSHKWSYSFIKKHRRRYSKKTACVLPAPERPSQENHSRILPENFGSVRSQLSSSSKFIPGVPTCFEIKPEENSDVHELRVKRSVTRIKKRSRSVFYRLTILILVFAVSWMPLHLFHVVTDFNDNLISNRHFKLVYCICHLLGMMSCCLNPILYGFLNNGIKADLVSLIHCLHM
Summary of the method: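 Binding to human chimeric Y5 receptor expressed in CHO-K1 cells; Ki values are the average of two determinations.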

[6] = molecular target: 5-hydroxytryptamine receptor 2A (Homo sapiens) (UniProt P28223); assay: Inhibition of 5HT2A receptor at 10 uM; summary of the method: as §2
Sequence of 5-hydroxytryptamine receptor 2A (Homo sapiens) (P28223 whole entry): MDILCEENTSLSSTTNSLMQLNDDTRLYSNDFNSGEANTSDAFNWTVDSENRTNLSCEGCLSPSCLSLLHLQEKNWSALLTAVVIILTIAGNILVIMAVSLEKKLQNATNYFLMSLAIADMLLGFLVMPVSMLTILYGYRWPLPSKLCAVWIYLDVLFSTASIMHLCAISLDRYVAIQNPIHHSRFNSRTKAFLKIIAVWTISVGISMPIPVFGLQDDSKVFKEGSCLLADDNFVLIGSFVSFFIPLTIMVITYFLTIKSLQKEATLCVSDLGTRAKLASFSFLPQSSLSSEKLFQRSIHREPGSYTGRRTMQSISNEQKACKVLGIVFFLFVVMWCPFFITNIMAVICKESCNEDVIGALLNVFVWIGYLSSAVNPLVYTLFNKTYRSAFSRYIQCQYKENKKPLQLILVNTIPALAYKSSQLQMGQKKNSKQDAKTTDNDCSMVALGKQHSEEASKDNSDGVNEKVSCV

[7] = molecular target: Sodium-dependent dopamine transporter (Homo sapiens) (UniProt Q01959); assay: Inhibition of dopamine transporter at 10 uM; summary of the method: as §2
Sequence of Sodium-dependent dopamine transporter (Homo sapiens) (Q01959 whole entry): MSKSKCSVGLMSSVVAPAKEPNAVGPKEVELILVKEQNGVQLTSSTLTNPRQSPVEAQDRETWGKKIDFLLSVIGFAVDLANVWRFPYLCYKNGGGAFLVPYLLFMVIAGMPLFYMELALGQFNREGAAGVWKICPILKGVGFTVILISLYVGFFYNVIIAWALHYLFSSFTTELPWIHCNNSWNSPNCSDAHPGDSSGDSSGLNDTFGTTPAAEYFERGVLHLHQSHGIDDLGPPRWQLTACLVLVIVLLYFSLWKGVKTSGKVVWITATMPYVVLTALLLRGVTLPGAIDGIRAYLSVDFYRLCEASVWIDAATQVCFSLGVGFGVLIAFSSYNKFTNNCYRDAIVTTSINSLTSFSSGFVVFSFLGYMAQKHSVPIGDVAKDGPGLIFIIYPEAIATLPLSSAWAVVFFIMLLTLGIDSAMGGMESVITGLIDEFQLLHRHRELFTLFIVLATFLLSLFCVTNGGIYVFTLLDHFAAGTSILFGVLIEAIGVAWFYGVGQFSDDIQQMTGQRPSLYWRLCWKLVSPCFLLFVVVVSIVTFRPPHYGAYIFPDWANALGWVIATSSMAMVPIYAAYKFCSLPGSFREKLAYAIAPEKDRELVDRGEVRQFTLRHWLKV

[8] = molecular target: 5-hydroxytryptamine receptor 6 (Homo sapiens) (UniProt P50406); assay: Inhibition of 5HT6 receptor at 10 uM; summary of the method: as §2
Sequence of 5-hydroxytryptamine receptor 6 (Homo sapiens) (P50406 whole entry): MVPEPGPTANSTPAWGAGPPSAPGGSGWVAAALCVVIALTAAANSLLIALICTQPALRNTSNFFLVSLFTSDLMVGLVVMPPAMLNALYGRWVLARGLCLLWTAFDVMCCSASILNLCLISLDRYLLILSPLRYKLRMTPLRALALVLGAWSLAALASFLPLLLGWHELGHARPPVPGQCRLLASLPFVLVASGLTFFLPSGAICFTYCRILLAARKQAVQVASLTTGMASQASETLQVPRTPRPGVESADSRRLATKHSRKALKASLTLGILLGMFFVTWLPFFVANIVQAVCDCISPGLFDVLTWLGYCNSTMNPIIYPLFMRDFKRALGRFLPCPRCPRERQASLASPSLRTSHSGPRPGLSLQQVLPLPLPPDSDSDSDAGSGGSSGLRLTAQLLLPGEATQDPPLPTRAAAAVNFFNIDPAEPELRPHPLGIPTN

[9] = Inhibition of potassium channel at 10 uM; summary of the method: as §2
[10] = molecular target: 5-hydroxytryptamine receptor 2B (Homo sapiens) (UniProt P41595); assay: Inhibition of 5HT2B receptor at 10 uM; summary of the method: as §2
Sequence of 5-hydroxytryptamine receptor 2B (Homo sapiens) (P41595 whole entry): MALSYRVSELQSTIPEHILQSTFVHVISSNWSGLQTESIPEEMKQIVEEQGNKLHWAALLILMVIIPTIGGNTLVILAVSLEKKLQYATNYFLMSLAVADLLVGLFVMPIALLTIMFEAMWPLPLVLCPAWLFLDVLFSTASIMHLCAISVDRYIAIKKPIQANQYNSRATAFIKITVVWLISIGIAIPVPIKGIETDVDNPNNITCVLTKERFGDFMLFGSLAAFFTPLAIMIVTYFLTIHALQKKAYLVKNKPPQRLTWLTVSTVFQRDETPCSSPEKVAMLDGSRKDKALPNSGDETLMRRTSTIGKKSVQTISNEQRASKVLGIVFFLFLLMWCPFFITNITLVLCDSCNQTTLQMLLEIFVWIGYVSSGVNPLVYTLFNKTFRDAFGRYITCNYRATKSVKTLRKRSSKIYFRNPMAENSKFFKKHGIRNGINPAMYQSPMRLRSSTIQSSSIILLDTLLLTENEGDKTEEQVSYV

[11] = Inhibition of sodium channel at 10 uM; summary of the method: as §2

CC(=O)N1CCC(N(C)C(=O)N[C@H]2CC[C@H](c3cc(F)cc(F)c3)CC2)CC1
concentration at 672 h [1]: 13 µM | inhibition [2]: < 10% | inhibition [3]: < 10% | Activity [4]: Dose-dependent effect | Ki [5]: 1.8 nM | inhibition [6]: < 10% | inhibition [7]: < 10% | inhibition [8]: < 10% | inhibition [9]: < 25% | inhibition [10]: < 10% | inhibition [11]: < 25%
